A short description of one data set: Solubility versus pH. The data set is classed as physicochemical. Conditions: dependence on pH.
Another data set concerns the target CYP3A4 (Homo sapiens, UniProt P08684). The experiment in a line: In vitro mechanism-based inactivation of CYP3A4. The data set is classed as biochemical.
The target in data set [1] is cytochrome P450 (CYP) 3A4 (Homo sapiens, UniProt P08684). The experiment in a line: In vitro metabolism: enzyme responsible. The data set is classed as in vitro ADME. Conditions: in vitro studies.
Chain of cytochrome P450 (CYP) 3A4 (P08684 whole entry): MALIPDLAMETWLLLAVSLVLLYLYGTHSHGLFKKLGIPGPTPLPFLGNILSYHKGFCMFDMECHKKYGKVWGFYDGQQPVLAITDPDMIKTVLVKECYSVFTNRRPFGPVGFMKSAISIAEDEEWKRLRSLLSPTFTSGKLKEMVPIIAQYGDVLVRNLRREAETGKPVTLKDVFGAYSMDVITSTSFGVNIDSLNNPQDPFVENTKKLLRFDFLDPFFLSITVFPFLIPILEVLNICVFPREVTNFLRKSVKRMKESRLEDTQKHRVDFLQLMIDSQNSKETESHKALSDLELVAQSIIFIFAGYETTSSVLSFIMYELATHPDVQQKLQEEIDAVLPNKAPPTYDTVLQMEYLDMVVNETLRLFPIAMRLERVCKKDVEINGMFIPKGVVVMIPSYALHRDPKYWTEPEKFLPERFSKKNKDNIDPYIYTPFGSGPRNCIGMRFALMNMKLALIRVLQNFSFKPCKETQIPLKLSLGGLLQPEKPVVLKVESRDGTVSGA
Another data set is described as follows: Rifampin. It counts as in vivo, human. In short, it runs like this: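 Crossover in healthy adults (18–60 y, BMI 18–30 kg/m2) with a 10-day washout. Single oral 600 mg dose given alone or with rifampin 600 mg (2 × 300 mg capsules), taken with 240 mL water after at least 8–10 h fasting and 4 h further fasting. Plasma was measured by LC-MS/MS (30–3750 ng/mL). ANOVA (treatment, period, sequence, subject within sequence) on log Cmax/AUC∞ gave 90% CIs.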

The nature of another data set: Esomeprazole. It counts as in vivo, human. To be noted: for AUC(0-inf) / Cmax: human, plasma, oral, Geometric LS mean, ANOVA. In short, it runs like this:
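Healthy adults (18–60 y, BMI 18–30 kg/m2) in an open-label randomized two-period crossover with a 10-day washout. Single 600 mg oral dose (3 × 200 mg capsules) alone or with esomeprazole 40 mg, fasted at least 8–10 h plus 4 h post-dose. Plasma was assayed by LC-MS/MS (30–3750 ng/mL). ANOVA on ln Cmax/AUC∞ gave 90% CIs of geometric LS mean ratios.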

The target of a further data set is T1, UGT1A4 (Homo sapiens, UniProt P22310).
T1 sequence (P22310 29-534): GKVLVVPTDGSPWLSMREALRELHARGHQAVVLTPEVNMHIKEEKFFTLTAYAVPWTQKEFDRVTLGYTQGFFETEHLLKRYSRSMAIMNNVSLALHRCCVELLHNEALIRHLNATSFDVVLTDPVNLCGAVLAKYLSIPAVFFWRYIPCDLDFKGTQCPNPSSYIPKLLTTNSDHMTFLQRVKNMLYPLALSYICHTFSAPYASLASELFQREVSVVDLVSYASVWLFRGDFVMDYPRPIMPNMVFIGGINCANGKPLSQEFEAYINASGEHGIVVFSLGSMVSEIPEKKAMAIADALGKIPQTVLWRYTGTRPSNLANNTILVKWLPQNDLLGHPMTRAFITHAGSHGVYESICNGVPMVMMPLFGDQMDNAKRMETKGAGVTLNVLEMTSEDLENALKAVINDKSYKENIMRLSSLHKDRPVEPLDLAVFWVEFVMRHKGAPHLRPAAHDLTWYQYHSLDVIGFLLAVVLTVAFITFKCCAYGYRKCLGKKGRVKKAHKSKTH
The experiment in a line: UGT substrate / metabolite formation. It counts as in vitro ADME. To be noted: generates ZAAD-1006a.

The nature of the next data set: Probenecid. It counts as in vivo, human. In outline:
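Two-treatment crossover in healthy subjects (18–60 y, BMI 18–32 kg/m2) with a 17-day washout. A 600 mg oral capsule dose was given alone or with probenecid 500 mg tablet, after fasting at least 8–10 h and for 4 h post-dose. Plasma was collected through 312 h and measured by LC-MS/MS. Ratios came from ANOVA of ln-transformed Cmax and AUC∞ with 90% CIs.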

In a further data set the target is T2, OAT1 (Homo sapiens, UniProt Q4U2R8).
T2 sequence (Q4U2R8 1-563): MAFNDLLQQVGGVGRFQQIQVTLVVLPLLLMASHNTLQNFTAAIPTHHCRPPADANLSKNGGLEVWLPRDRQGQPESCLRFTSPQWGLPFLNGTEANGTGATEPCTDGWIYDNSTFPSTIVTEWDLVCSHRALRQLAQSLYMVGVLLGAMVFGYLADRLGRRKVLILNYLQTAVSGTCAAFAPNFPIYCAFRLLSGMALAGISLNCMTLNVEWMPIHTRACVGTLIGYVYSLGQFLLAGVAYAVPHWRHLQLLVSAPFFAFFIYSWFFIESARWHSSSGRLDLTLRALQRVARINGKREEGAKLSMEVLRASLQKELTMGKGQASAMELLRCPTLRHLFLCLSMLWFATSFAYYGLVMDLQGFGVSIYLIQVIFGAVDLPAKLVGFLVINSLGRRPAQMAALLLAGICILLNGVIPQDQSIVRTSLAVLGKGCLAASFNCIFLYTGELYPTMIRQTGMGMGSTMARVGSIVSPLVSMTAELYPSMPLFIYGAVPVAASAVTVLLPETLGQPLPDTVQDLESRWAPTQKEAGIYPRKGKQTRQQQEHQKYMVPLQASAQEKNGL
The experiment in a line: In vitro OAT1 substrate assessment. Conditions: in vitro data. It counts as in vitro ADME.

Data set [2] can be described thus: Four phase I DDI studies overall. The data set is classed as in vivo, human. In outline: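 Across four crossover studies, healthy subjects received a single 600 mg oral dose fasted. Tmax came from plasma LC-MS/MS profiles, with BLQ values set to zero or missing by position. Safety covered adverse events, physical examination, vital signs, 12-lead ECG and laboratory tests. The investigator graded severity and causality. Analysis was descriptive over all subjects dosed at least once.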

A further data set in a line: Itraconazole. It counts as in vivo, human. In short, it runs like this: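 Healthy adults (18–60 y) in a two-treatment crossover with a 10-day washout. Single 600 mg oral dose given alone or with itraconazole 200 mg oral solution, with overnight fast (at least 8–10 h) and 4 h post-dose fast. Sampling extended to 312 h. Plasma was quantified by validated LC-MS/MS. ANOVA of log-transformed Cmax and AUC∞ gave two-sided 90% CIs of geometric LS mean ratios.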

The conditions of data set [3]: co-administration with probenecid, healthy subjects ref 12; cited from earlier work.
Setting [4] is: co-administered with rifampin vs alone.
Where [5] appears, read: pexidartinib + rifampin vs pexidartinib alone.
Setting [6] is: co-administered with esomeprazole vs alone.
The mark [7] stands for this setting: pexidartinib + esomeprazole vs pexidartinib alone.
Where [8] appears, read: pexidartinib + probenecid vs pexidartinib alone.
[9] abbreviates: co-administered with itraconazole vs alone.
Where [10] appears, read: pexidartinib + itraconazole vs pexidartinib alone.

Chain of CYP3A4 (P08684 whole entry): as the sequence (P08684 whole entry) above

A word on the kinact: it is the rate constant of inactivation at saturating inhibitor. As usually defined, the AUC(0-inf) is the area under the concentration-time curve extrapolated to infinity. In general, Cmax refers to the maximum level reached in the sampled fluid or tissue. In general, Tmax refers to the time at which the peak concentration occurs. Take `FC(F)(F)c1ccc(CNc2ccc(Cc3c[nH]c4ncc(Cl)cc34)cn2)cn1` [Pexidartinib]: the solubility result in “Solubility versus pH” is given as “decreases as pH increases”. Further, the KI (inactivation) on CYP3A4 came to 4.01 µM. In addition, at CYP3A4, the kinact is 0.000377 s⁻¹. Moreover, the “enzyme responsible for metabolism” value in data set [1] was “cytochrome P450 (CYP) 3A4 as the main enzyme”. For the same compound, the “decrease in AUC∞” value in “Rifampin” (setting [4]) is listed as roughly 63%; in the data set “Esomeprazole” (setting [6]) it was roughly 47%. Besides, the “decrease in Cmax” value in “Rifampin” (setting [4]) is on record as “approximately 33%”; in “Esomeprazole” (setting [6]) it was “approximately 55%”. Moreover, the “subjects who experienced a TEAE” value in the data set “Rifampin” (grade 1 diarrhea) is given as “single”; in “Probenecid” (N = 16) it was “Eight”; in the data set “Itraconazole” (N = 16) it was “nine”. In addition, the “AUC∞, Geometric LS mean ratio (90% CI)” value in “Rifampin” (setting [5]) is 37.0 (30.6–44.8) %; in the data set “Esomeprazole” (setting [7]), 53.1 (47.4–59.3) %; in the data set “Probenecid” (setting [8]), 159.8 (143.4–178.0) %; in the data set “Itraconazole” (setting [10]) it was 173.0 (160.7–186.3) %. The “Cmax, Geometric LS mean ratio (90% CI)” value in the data set “Rifampin” (setting [5]) was 67.1 (53.1–84.8) %; in “Esomeprazole” (setting [7]), 45.4 (36.8–55.9) %; in the data set “Probenecid” (setting [8]), 105.8 (92.4–121.0) %; in “Itraconazole” (setting [10]) it was 148.3 (127.8–172.0) %. The total exposure AUC(0-inf) in “Esomeprazole” (600 mg, pexidartinib alone) was determined as 104000 ng·h/mL; in “Esomeprazole” (pexidartinib + esomeprazole) it was 55400 ng·h/mL. In addition, the peak concentration (Cmax) is 6430 ng/mL in “Esomeprazole” (600 mg, pexidartinib alone) and 2920 ng/mL in the data set “Esomeprazole” (pexidartinib + esomeprazole). Besides, the UGT1A4 substrate result on UGT1A4 is “substrate of the UGT1A4 enzyme”. Besides, the “effect on Cmax” value in “Probenecid” (co-administered with probenecid vs alone) is given as “unchanged”. The “subjects with TEAE considered study drug related” value in the data set “Probenecid” (in vivo) was “four”. For the same compound, the “substrate for OAT1” value on OAT1 was “not a substrate for OAT1”. The “severity of treatment-emergent adverse events (TEAEs)” value in [2] (all four studies) was “grade 1 or 2”. In data set [2] (human, plasma, oral), the time to peak (Tmax) lay within 2 to 3 h. Further, in “Itraconazole” (setting [9]), the “increase in AUC∞” value was roughly 73%. Besides, in “Itraconazole” (setting [9]), the “increase in Cmax” value is listed as “approximately 48%”. In the data set “Itraconazole” (pexidartinib or itraconazole), the “subjects with TEAE assessed as related to the study drug” value is “seven”.

On to `CCCc1nc(C(C)(C)O)c(C(=O)O)n1Cc1ccc(-c2ccccc2-c2nnn[nH]2)cc1` [olmesartan], for which the “increase in AUC” value in data set [3] is given as “approximately 50%”.

Values taken from publication PMC9652259 (Clinical Pharmacokinetics, 2022).
